In brackets after ≈: the same amount, converted by molar mass.
Assays:
Pseudomonas aeruginosa = test: Minimal inhibitory concentration against Pseudomonas aeruginosa ATCC 9027 strain; assay type: functional
Summary of the method: (§1)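 Agar dilution on TSA agar; compounds added by 2-fold dilution to melted medium at 50 °C just before pouring. Organisms stored at –80 °C, diluted in peptonated water to 1–2 × 10^7 CFU, applied with multipoint inoculator. MIC = lowest concentration preventing visible growth after 24 h at 35 °C.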

Staphylococcus aureus = test: Minimal inhibitory concentration against […] aureus ATCC 6538 strain; assay type: functional; summary of the method: as §1
[1] = Minimal inhibitory concentration against Shigella enteritidis strain; assay type: functional; summary of the method: as §1
Proteus vulgaris = test: Minimal inhibitory concentration against Proteus vulgaris CNUR6 strain; assay type: functional; summary of the method: as §1
Klebsiella pneumoniae = test: Minimal inhibitory concentration against Klebsiella pneumoniae ATCC 10031 strain; assay type: functional; summary of the method: as §1
Enterobacter cloacae = test: Minimal inhibitory concentration against Enterobacter cloacae OMNFI174 strain; assay type: functional; summary of the method: as §1
Escherichia coli = test: Minimal inhibitory concentration against Escherichia coli ISF 432 strain; assay type: functional; summary of the method: as §1
Enterococcus faecalis = test: Minimal inhibitory concentration against Streptococcus faecalis LEP strain; assay type: functional; summary of the method: as §1
[2] = Urinary excretion in rat after 0-4 hours of oral administration at 50 mg/kg; assay type: ADME, organism-based; set-up: dose 50 mg/kg, route oral; conditions: urine
Summary of the method: (§2)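 Fasted male Wistar rats, three per group, dosed orally at 50 mg/kg. Urine collected over 0-4, 4-8 and 8-24 h, diluted 1:100 in ultrapure water, then treated with water and 70% perchloric acid, vortexed and centrifuged. Supernatant analysed by HPLC with pH 2.8 KH2PO4/phosphoric acid mobile phase. Result given as % of administered dose excreted.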

[3] = Urinary excretion in rat after 8-24 hours of oral administration at 50 mg/kg; assay type: ADME, organism-based; set-up: dose 50 mg/kg, route oral; conditions: urine; summary of the method: as §2
[4] = Urinary excretion in rat after 4-8 hours of oral administration at 50 mg/kg; assay type: ADME, organism-based; set-up: dose 50 mg/kg, route oral; conditions: urine; summary of the method: as §2
[5] = Plasma concentration level in rat after 4 hours of oral administration at 50 mg/kg; assay type: ADME, organism-based; set-up: dose 50 mg/kg, route oral
Summary of the method: (§3)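 Fasted male Wistar rats, three per group, single oral dose 50 mg/kg. Plasma taken at timed points, deproteinized with 70% perchloric acid, vortexed, centrifuged; supernatant analysed by HPLC, mobile-phase buffer 0.01 M KH2PO4 brought to pH 2.8 with phosphoric acid. Values as mean ± error over the group.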

[6] = Plasma concentration level in rat after 15 hours of oral administration at 50 mg/kg; assay type: ADME, organism-based; set-up: dose 50 mg/kg, route oral; summary of the method: as §3
[7] = Plasma concentration level in rat after 1 hour of oral administration at 50 mg/kg; assay type: ADME, organism-based; set-up: dose 50 mg/kg, route oral; summary of the method: as §3

SMILES | MIC (Pseudomonas aeruginosa) [µg/mL] | MIC (Staphylococcus aureus) [µg/mL] | MIC [1] [µg/mL] | MIC (Proteus vulgaris) [µg/mL] | MIC (Klebsiella pneumoniae) [µg/mL] | MIC (Enterobacter cloacae) [µg/mL] | MIC (Escherichia coli) [µg/mL] | MIC (Enterococcus faecalis) [µg/mL] | dose excreted [2] [%] | dose excreted [3] [%] | dose excreted [4] [%] | concentration at 4 h [5] [ng/mL] | concentration at 15 h [6] [ng/mL] | concentration at 1 h [7] [ng/mL]
CC1Cn2cc(C(=O)O)c(=O)c3cc(F)c(N4CCN(c5ccc(F)cc5)CC4)c(c32)S1 (stereo unspecified) | > 64 | 8 (≈ 17.5 µM) | > 64 | > 64 | > 64 | > 64 | 8 (≈ 17.5 µM) | 4 (≈ 8.74 µM) | – | – | – | – | – | –
CC1Cn2cc(C(=O)O)c(=O)c3cc(F)c(N4CCCC4)c(c32)S1 (stereo unspecified) | > 64 | 2 (≈ 5.74 µM) | 16 (≈ 45.9 µM) | > 64 | 2 (≈ 5.74 µM) | 16 (≈ 45.9 µM) | 0.25 (≈ 0.718 µM) | 32 (≈ 91.8 µM) | – | – | – | – | – | –
CC1Cn2cc(C(=O)O)c(=O)c3cc(F)c(N4CCN(Cc5ccccc5C(F)(F)F)CC4)c(c32)S1 (stereo unspecified) | > 64 | > 64 | > 64 | > 64 | 8 (≈ 15.3 µM) | > 64 | 8 (≈ 15.3 µM) | > 64 | – | – | – | – | – | –
CC1Cn2cc(C(=O)O)c(=O)c3cc(F)c(Cl)c(c32)S1 (stereo unspecified) | 32 (≈ 102 µM) | 2 (≈ 6.37 µM) | 4 (≈ 12.7 µM) | > 64 | 8 (≈ 25.5 µM) | 2 (≈ 6.37 µM) | 0.12 (≈ 0.382 µM) | 32 (≈ 102 µM) | – | – | – | – | – | –
CC1Cn2cc(C(=O)O)c(=O)c3cc(F)c(N4CCN(C=O)CC4)c(c32)S1 (stereo unspecified) | 32 (≈ 81.8 µM) | 16 (≈ 40.9 µM) | 1 (≈ 2.55 µM) | 64 (≈ 164 µM) | 0.5 (≈ 1.28 µM) | 1 (≈ 2.55 µM) | 0.5 (≈ 1.28 µM) | 64 (≈ 164 µM) | – | – | – | – | – | –
CCNCC1CCN(c2c(F)cc3c(=O)c(C(=O)O)cn4c3c2SC(C)C4)C1 (stereo unspecified) | > 64 | 4 (≈ 9.86 µM) | 8 (≈ 19.7 µM) | > 64 | 0.25 (≈ 0.617 µM) | 8 (≈ 19.7 µM) | 0.25 (≈ 0.617 µM) | 16 (≈ 39.5 µM) | – | – | – | – | – | –
CC1Cn2cc(C(=O)O)c(=O)c3cc(F)c(N4CCN(Cc5cccc(F)c5)CC4)c(c32)S1 (stereo unspecified) | > 64 | 32 (≈ 67.9 µM) | > 64 | > 64 | > 64 | > 64 | 16 (≈ 33.9 µM) | > 64 | – | – | – | – | – | –
CC1Cn2cc(C(=O)O)c(=O)c3cc(F)c(N4CCN(c5ccccn5)CC4)c(c32)S1 (stereo unspecified) | > 64 | 0.5 (≈ 1.14 µM) | > 64 | > 64 | 2 (≈ 4.54 µM) | > 64 | 1 (≈ 2.27 µM) | 2 (≈ 4.54 µM) | – | – | – | – | – | –
O=C(O)c1cn2c3c(c(Cl)c(F)cc3c1=O)SC(c1ccccc1F)C2 (stereo unspecified) | > 64 | 8 (≈ 20.3 µM) | > 64 | > 64 | 0.5 (≈ 1.27 µM) | > 64 | 0.5 (≈ 1.27 µM) | 4 (≈ 10.2 µM) | – | – | – | – | – | –
CC1Cn2cc(C(=O)O)c(=O)c3cc(F)c(N4CCN(Cc5ccc(F)cc5F)CC4)c(c32)S1 (stereo unspecified) | > 64 | 32 (≈ 65.4 µM) | > 64 | > 64 | > 64 | > 64 | 8 (≈ 16.3 µM) | 64 (≈ 131 µM) | – | – | – | – | – | –
O=C(O)c1cn2c3c(c(N4CCNCC4)c(F)cc3c1=O)SC(c1ccc(F)cc1)C2 (stereo unspecified) | > 64 | 16 (≈ 36.1 µM) | 32 (≈ 72.2 µM) | > 64 | 16 (≈ 36.1 µM) | 32 (≈ 72.2 µM) | 2 (≈ 4.51 µM) | 16 (≈ 36.1 µM) | – | – | – | – | – | –
O=C(O)c1cn2c3c(c(Cl)c(F)cc3c1=O)SC(c1ccc(F)cc1)C2 (stereo unspecified) | > 64 | 4 (≈ 10.2 µM) | > 64 | > 64 | 0.25 (≈ 0.635 µM) | 8 (≈ 20.3 µM) | 0.25 (≈ 0.635 µM) | 8 (≈ 20.3 µM) | – | – | – | – | – | –
O=C(O)c1cn2c3c(c(Cl)c(F)cc3c1=O)SC(c1cccc(F)c1)C2 (stereo unspecified) | > 64 | 2 (≈ 5.08 µM) | > 64 | > 64 | 2 (≈ 5.08 µM) | > 64 | 2 (≈ 5.08 µM) | 32 (≈ 81.3 µM) | – | – | – | – | – | –
CN1CCN(c2c(F)cc3c(=O)c(C(=O)O)cn4c3c2SC(c2ccc(F)cc2)C4)CC1 (stereo unspecified) | > 64 | 16 (≈ 35 µM) | 64 (≈ 140 µM) | > 64 | > 64 | 32 (≈ 69.9 µM) | 8 (≈ 17.5 µM) | 64 (≈ 140 µM) | – | – | – | – | – | –
CC1CN(c2c(F)cc3c(=O)c(C(=O)O)cn4c3c2SC(C)C4)CC(C)N1 (stereo unspecified) | 32 (≈ 81.7 µM) | 4 (≈ 10.2 µM) | 4 (≈ 10.2 µM) | > 64 | 0.25 (≈ 0.639 µM) | 4 (≈ 10.2 µM) | 0.25 (≈ 0.639 µM) | 64 (≈ 163 µM) | – | – | – | – | – | –
CC1Cn2cc(C(=O)O)c(=O)c3cc(F)c(N4CCNCC4)c(c32)S1 (stereo unspecified) | 64 (≈ 176 µM) | 8 (≈ 22 µM) | 8 (≈ 22 µM) | > 64 | 2 (≈ 5.5 µM) | 16 (≈ 44 µM) | 0.25 (≈ 0.688 µM) | > 64 | 0.37 | 3.12 | 1.92 | – | – | –
CC1Cn2cc(C(=O)O)c(=O)c3cc(F)c(-n4ccnc4)c(c32)S1 (stereo unspecified) | 64 (≈ 185 µM) | 16 (≈ 46.3 µM) | 4 (≈ 11.6 µM) | > 64 | 0.25 (≈ 0.724 µM) | 16 (≈ 46.3 µM) | 0.12 (≈ 0.347 µM) | 32 (≈ 92.7 µM) | – | – | – | – | – | –
CN1CCN(c2c(F)cc3c(=O)c(C(=O)O)cn4c3c2SCC4)CC1 [RUFLOXACIN] | 8 (≈ 22 µM) | 1 (≈ 2.75 µM) | 2 (≈ 5.5 µM) | 4 (≈ 11 µM) | 0.12 (≈ 0.33 µM) | 2 (≈ 5.5 µM) | 0.25 (≈ 0.688 µM) | 16 (≈ 44 µM) | 2.18 | 15.6 | 10.5 | 4430 | 410 | 7740
CC1Cn2cc(C(=O)O)c(=O)c3cc(F)c(N4CCN(S(=O)(=O)c5ccc(F)cc5)CC4)c(c32)S1 (stereo unspecified) | > 64 | 4 (≈ 7.67 µM) | 8 (≈ 15.3 µM) | > 64 | 1 (≈ 1.92 µM) | 8 (≈ 15.3 µM) | 2 (≈ 3.83 µM) | 16 (≈ 30.7 µM) | – | – | – | – | – | –
CC1Cn2cc(C(=O)O)c(=O)c3cc(F)c(N4CCCNCC4)c(c32)S1 (stereo unspecified) | > 64 | 2 (≈ 5.3 µM) | 32 (≈ 84.8 µM) | 64 (≈ 170 µM) | 1 (≈ 2.65 µM) | 8 (≈ 21.2 µM) | 4 (≈ 10.6 µM) | 32 (≈ 84.8 µM) | – | – | – | – | – | –
CC1Cn2cc(C(=O)O)c(=O)c3cc(F)c(N4CCN(C)CC4)c(c32)S1 (stereo unspecified) | 16 (≈ 42.4 µM) | 1 (≈ 2.65 µM) | 2 (≈ 5.3 µM) | 32 (≈ 84.8 µM) | 0.25 (≈ 0.662 µM) | 4 (≈ 10.6 µM) | 0.25 (≈ 0.662 µM) | 32 (≈ 84.8 µM) | 1.5 | 5.17 | 2.59 | 7610 | 270 | 14100
O=C(O)c1cn2c3c(c(N4CCNCC4)c(F)cc3c1=O)SCC2 | – | – | – | – | – | – | – | – | 2.73 | 11.5 | 5.59 | – | – | –

Reference: ChEMBL document CHEMBL1126958, “Quinolinecarboxylic acids. 3. Synthesis and antibacterial evaluation of 2-substituted-7-oxo-2,3-dihydro-7H-pyrido[1,2,3-de] [1,4]benzothiazine-6-carboxylic acids related to rufloxacin” (J Med Chem, 1993)
